Laboratory results published in PubChem BioAssay.
Records with an inconclusive call do not appear.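 The calls were made as follows, unless noted: active = viability increase at or above a cutoff of the median across tested compounds plus 3 SD (cut at about 8.5% in these data, passing the limit was not always enough); inconclusive = some gains above the cutoff, reason not given; inactive = the rest.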

Tests used:
[1] = S. cerevisiae growth inhibition in permissive medium (OD615), pilot counter-assay for S. cerevisiae lifespan shortening project, permissive growth control (AID 705;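 active = growth inhibition above 25% in both replicates, a cutoff set 3 SD above the mean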); conditions: OD615, 24 h, at 10 µM, hits give high values
How it was run: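 assay system = Saccharomyces cerevisiae strain carrying genetically modified DeaD replicative-lifespan system | medium = SC raffinose/galactose permissive medium | dosing = 10 µM single dose, 0.25% DMSO | schedule = 24 h compound exposure at 30 °C after 4 h pre-growth | measured by = OD at 615 nm | read-out basis = growth inhibition from lowered OD615 after 24 h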

[2] = S. cerevisiae growth inhibition in restrictive medium, OD615, pilot screen, restrictive growth control, yeast lifespan reduction project (AID 706;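 active = growth inhibition above a set limit, 3 SD over mean compound inhibition, in both replicates, cut at about 43% in these data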;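 also: modified DeaD lifespan yeast strain shifted to restrictive glucose medium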); conditions: OD615, 48 h, at 10 µM, hits give high values
How it was run: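 Buffer or medium: CSMM-D glucose medium. Material: genetically modified Saccharomyces cerevisiae, DeaD replicative lifespan assay strain. Times: 48 h compound exposure at 30 °C. Measured by: optical density at 615 nm.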

[3] = doxorubicin toxicity protection in MRP-1 cells – H69AR cells, CellTiter-Glo, duplicate, MRP-1 activator project, pilot screen (AID 807); conditions: H69AR viability with doxorubicin, CellTiter-Glo luminescence; at 10 µM; hits give high values;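 also: compound pretreatment 18-22 h then 72 h combined with doxorubicin; 0% = doxorubicin alone and 100% = vehicle without doxorubicin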
[4] = viability of HCT116 without oncogenic beta-catenin – human colon tumor cells, pilot screen (AID 823;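 active = cell viability at or below a set limit in both duplicate runs, the limit being the all-compound median minus 4 SD, cut at about 23% in these data, passing the limit was not always enough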;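 also: 0% = wells killed by 20 µM Hyamine and 100% = untreated DMSO cell wells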); conditions: HCT116 beta-catenin knockout viability, CellTiter-Glo, 60 h; at 10 µM; hits give low values
[5] = viability of PTEN-null HCT116 cells – cell-based, HCT116 clonal line, CellTiter-Glo, pilot screen (AID 824;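 active = viability at or below 27.92% in each of two runs, the all-compound median minus 4 SD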;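 also: 0% = 20 µM Hyamine control and 100% = vehicle cell control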); conditions: HCT116 PTEN-deleted viability, 60 h, at 10 µM, hits give low values
[6] = RAM pathway blockade in budding yeast – dse1pr::URA3 reporter, 5-FOA selection, pilot screen (AID 869;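 active = inhibition over a set limit, the all-compound mean plus 3 SD, in both replicate runs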;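 also: 0% = DMSO wells with no growth and 100% = 10 µM 1-NA-PP1 with full growth; RAM network block rescues cells from 5-FOA so hits raise OD615 growth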); conditions: S. cerevisiae dse1pr::URA3 5-FOA growth, OD615, 2 d; at 10 µM; hits give high values; strain carries analog-sensitive mutant Cbk1 kinase
[7] = RAM signaling pathway blockade in yeast – S. cerevisiae, Pdr1DBD-CYC8 efflux-inhibited sensitized strain, primary screen (AID 1298;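 active = RAM network inhibition above 8.4% in each of two replicates, 3 SD over the compound average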;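 also: 0% = DMSO untreated cells without growth and 100% = 10 µM 1-NA-PP1 full growth; higher means more yeast growth rescued from 5-FOA killing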); conditions: S. cerevisiae cbk1-as DSE1-URA3 strain, 5-FOA growth OD615, 2 d; at 50 µM; hits give high values

COc1ccc(C2C(C(N)=O)=C(C)Nc3nc(-c4ccccc4Cl)nn32)c(OC)c1 (centres undefined)
inactive: growth inhibition [1] -17.8% | growth inhibition [2] -11.2% | viability increase [3] -0.07% | viability [4] 93.9% | viability [5] 94.7% | inhibition [6] 1.21% | RAM network inhibition [7] -1.06%

CCCc1cc(=O)oc2cc(OCC(=O)N(C)C)c(Cl)cc12
inactive: growth inhibition [1] -3.68% | growth inhibition [2] 6.56% | viability increase [3] -0.5% | viability [4] 99.6% | viability [5] 93.9% | inhibition [6] 1.73% | RAM network inhibition [7] -1.29%

COc1cccc(-n2c(Cc3cc(=O)[nH]c(=O)[nH]3)nnc2SCC(=O)N2CCCCC2)c1
inactive: growth inhibition [1] -2.5% | growth inhibition [2] -0.925% | viability increase [3] -1.49% | viability [4] 112% | viability [5] 96.8% | inhibition [6] 1.77% | RAM network inhibition [7] 5.28%

Cc1onc(-c2ccccc2Cl)c1C(=O)Nc1ccc(OCC(=O)N2CCOCC2)cc1
inactive: growth inhibition [1] 2.78% | growth inhibition [2] 5.62% | viability increase [3] -2.3% | viability [4] 104% | viability [5] 99.5% | inhibition [6] 1.5% | RAM network inhibition [7] 5.11%

CCc1ccc(C2CC(c3ccccc3Cl)Nc3nc(N)nn32)cc1 (centres undefined)
inactive: growth inhibition [1] 8.37% | growth inhibition [2] 26.1% | viability increase [3] -2.66% | viability [4] 95% | viability [5] 80.7% | inhibition [6] 0.86% | RAM network inhibition [7] 8.56%

CCOc1ccc(OCC)c(S(=O)(=O)NCCCN2CCOCC2)c1
inactive: growth inhibition [1] -13.8% | growth inhibition [2] -12.2% | viability increase [3] -0.25% | viability [4] 99.8% | viability [5] 99% | inhibition [6] 0.535% | RAM network inhibition [7] 0.2%

CCOC(=O)N1CCC(N2CC34C=CC(O3)C(C(=O)Nc3ccc(OCC)cc3)C4C2=O)CC1 (centres undefined)
inactive: growth inhibition [1] 0.885% | growth inhibition [2] 0.91% | viability increase [3] 2.9% | viability [4] 108% | viability [5] 112% | inhibition [6] 0.595% | RAM network inhibition [7] 3.14%

O=C(NCCN1CCOCC1)c1ccc2c(c1)ncn2C1CCCC1
inactive: growth inhibition [1] -10% | growth inhibition [2] 5.44% | viability increase [3] -0.55% | viability [4] 106% | viability [5] 105% | inhibition [6] 1.44% | RAM network inhibition [7] 4.43%

CCOC(=O)C1CCCN(Cc2nc(N)nc(Nc3ccccc3OC)n2)C1 (centres undefined)
inactive: growth inhibition [1] -0.44% | growth inhibition [2] -2.06% | viability increase [3] -3.66% | viability [4] 88.8% | viability [5] 83.4% | inhibition [6] 0.15% | RAM network inhibition [7] 0.43%

O=C(CCNS(=O)(=O)c1cccc2nsnc12)NC1CCN(Cc2ccccc2)CC1
inactive: growth inhibition [1] -3.28% | growth inhibition [2] -9.7% | viability increase [3] -2.01% | viability [4] 87% | viability [5] 89% | inhibition [6] -0.175% | RAM network inhibition [7] 5.02%

Cc1noc(NS(=O)(=O)c2ccc(NC(=O)c3cnc4scc(C)n4c3=O)cc2)c1C
inactive: growth inhibition [1] -2.39% | growth inhibition [2] -5.18% | viability increase [3] 1.99% | viability [4] 101% | viability [5] 101% | inhibition [6] 2.61% | RAM network inhibition [7] 6.1%

COC(=O)C1C(=O)c2c([nH]c(C(=O)OC3CCCC3C)c2C)CC1C (centres undefined)
inactive: growth inhibition [1] -4.87% | growth inhibition [2] -2.27% | viability increase [3] 3.21% | viability [4] 81.2% | viability [5] 72.7% | inhibition [6] 2.68% | RAM network inhibition [7] 3.76%

O=C(Cc1cccs1)N1CCN(c2ccccn2)CC1
inactive: growth inhibition [1] -2.47% | growth inhibition [2] -11.1% | viability increase [3] -0.45% | viability [4] 93.5% | viability [5] 98% | inhibition [6] 0.735% | RAM network inhibition [7] 2.55%

COc1ccc(C(=O)O)cc1Nc1cc(C)nc2ncnn12
inactive: growth inhibition [1] 1.95% | growth inhibition [2] -2.37% | viability increase [3] -1.14% | viability [4] 103% | viability [5] 93% | inhibition [6] 0.015% | RAM network inhibition [7] 0.94%

Clc1ccccc1CSc1nnc(-c2cccnc2)n1Cc1ccco1
inactive: growth inhibition [1] 2.38% | growth inhibition [2] 23.5% | viability increase [3] -4.89% | viability [4] 90.4% | viability [5] 91% | inhibition [6] 1.38% | RAM network inhibition [7] 4.7%

COC(=O)c1cc(NC(=O)c2nccnc2C(=O)O)cc(C(=O)OC)c1
inactive: growth inhibition [1] -10.9% | growth inhibition [2] 3.16% | viability increase [3] -1.21% | viability [4] 90.4% | viability [5] 98% | inhibition [6] -0.12% | RAM network inhibition [7] -1.46%

COc1ccc(NC(=O)C(CC(=O)O)Cc2ccccc2)cc1 (centres undefined)
inactive: growth inhibition [1] -17% | growth inhibition [2] -9.36% | viability increase [3] -0.09% | viability [4] 102% | viability [5] 97.9% | inhibition [6] 1.62% | RAM network inhibition [7] 5.61%

O=C(Cn1cnc2c(cnn2-c2ccc(F)cc2)c1=O)NCCc1ccccc1
inactive: growth inhibition [1] -1.94% | growth inhibition [2] -1.9% | viability increase [3] 1.69% | viability [4] 97.6% | viability [5] 95.7% | inhibition [6] 3.04% | RAM network inhibition [7] 6.6%

O=C1CN(C(=O)c2ccc(Br)o2)C(c2ccccc2)c2cc(F)ccc2N1 (centres undefined)
inactive: growth inhibition [1] -12.5% | growth inhibition [2] -28% | viability increase [3] -5.91% | viability [4] 84.9% | viability [5] 78.7% | inhibition [6] 1.08% | RAM network inhibition [7] 2.36%

COC(=O)CN(n1cnnc1)S(=O)(=O)c1ccccc1
inactive: growth inhibition [1] -9.75% | growth inhibition [2] -4.21% | viability increase [3] -0.13% | viability [4] 99% | viability [5] 96.9% | inhibition [6] 1.23% | RAM network inhibition [7] -0.62%

COc1ccc(N2CCN(Cc3nc4c(c(=O)n(C)c(=O)n4C)n3Cc3cccc(C)c3)CC2)cc1
inactive: growth inhibition [1] -11.5% | growth inhibition [2] -24.2% | viability increase [3] -3.88% | viability [4] 80.1% | viability [5] 75.2% | inhibition [6] -0.7% | RAM network inhibition [7] 8.85%

Cc1c(C(=O)NCC2CCCO2)sc2nc(-c3ccc(F)cc3)cn12 (centres undefined)
inactive: growth inhibition [1] 3.06% | growth inhibition [2] 0.065% | viability increase [3] 1.26% | viability [4] 95.2% | viability [5] 97.3% | inhibition [6] 0.68% | RAM network inhibition [7] 3.33%

COCCCNC(=O)c1c(F)c(F)c(F)c(F)c1F
inactive: growth inhibition [1] -11.2% | growth inhibition [2] -2.95% | viability increase [3] -1.94% | viability [4] 95.7% | viability [5] 92.9% | inhibition [6] 0.09% | RAM network inhibition [7] -0.98%

CCOC(=O)C1CCN(C(=O)CN(c2ccc(OC)c(OC)c2)S(=O)(=O)c2ccccc2)CC1
inactive: growth inhibition [1] -2.99% | growth inhibition [2] -7.61% | viability increase [3] 0.05% | viability [4] 104% | viability [5] 94.6% | inhibition [6] 1.19% | RAM network inhibition [7] 6.25%

CC(=O)Oc1c(Cl)c(N2CCOCC2)c(OC(C)=O)c2ccccc12
inactive: growth inhibition [1] -22.8% | growth inhibition [2] -7.78% | viability increase [3] -6.81% | viability [4] 70.4% | viability [5] 79% | inhibition [6] -0.75% | RAM network inhibition [7] 2.47%

CCn1cc(C(=O)N2CC(C)CC(C)C2)c(=O)c2cc(S(=O)(=O)N(C)C)ccc21 (centres undefined)
inactive: growth inhibition [1] 4.35% | growth inhibition [2] 6.52% | viability increase [3] -0.18% | viability [4] 103% | viability [5] 101% | inhibition [6] -0.3% | RAM network inhibition [7] 2.78%

CCCCN(C)Cc1c(C)[nH]c2ccc(OCC)cc2c1=O
inactive: growth inhibition [1] -11.7% | growth inhibition [2] -20% | viability increase [3] -0.94% | viability [4] 93.6% | viability [5] 97.9% | inhibition [6] 1.4% | RAM network inhibition [7] 4.04%

CCOC(=O)N1CCC(NC(=O)c2ccc(NC(=O)C3CCCO3)cc2)CC1 (centres undefined)
inactive: growth inhibition [1] -10.8% | growth inhibition [2] -9.25% | viability increase [3] 0.49% | viability [4] 97.8% | viability [5] 105% | inhibition [6] 1.09% | RAM network inhibition [7] -0.36%

Cc1ccc(C(c2sc3nc(C)nn3c2O)N2CCN(CCO)CC2)cc1 (centres undefined)
inactive: growth inhibition [1] -1.01% | growth inhibition [2] 7% | viability increase [3] -0.92% | viability [4] 97.8% | viability [5] 97.5% | inhibition [6] 1.54% | RAM network inhibition [7] 4.52%

COC(=O)c1ccc(-n2nnnc2SCC(=O)N2CCCCC2)cc1
inactive: growth inhibition [1] -8.57% | growth inhibition [2] -21.9% | viability increase [3] -3% | viability [4] 85.8% | viability [5] 86.1% | inhibition [6] 0.045% | RAM network inhibition [7] 1.64%

COc1ccccc1NC(=O)N1CCN(c2ccccn2)CC1
inactive: growth inhibition [1] -12.1% | growth inhibition [2] -7.1% | viability increase [3] 0.85% | viability [4] 103% | viability [5] 104% | inhibition [6] 2.67% | RAM network inhibition [7] 4.32%

CC1CCc2nn(CC(=O)NCCCN3CCCC3=O)cc2C1 (centres undefined)
inactive: growth inhibition [1] -17.8% | growth inhibition [2] -22.7% | viability increase [3] -1.1% | viability [4] 103% | viability [5] 93.7% | inhibition [6] 1.29% | RAM network inhibition [7] 4.13%
